According to ChEMBL document CHEMBL4371061, “Identification of novel triazole inhibitors of Wnt/β-catenin signaling based on the Niclosamide chemotype” (Bioorg Med Chem Lett, 2019):
pIC50: −log10 of the molar value. Activity calls are given as the source filed them. The calls are words filed in the database; no cut-off is given here.

How the values were obtained:
Homo sapiens [1] = species on record: Homo sapiens; test: Inhibition of Wnt/beta-catenin signaling pathway in human HCT116 whole cell lysate harboring beta-catenin mutation assessed as reduction in c-Myc protein expression at 5 uM after 18 hrs by Western blot analysis relative to control; assay type: subcellular
Method in brief: (§1)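 Cells were treated with 5 μM compound in DMSO, or DMSO alone, for 18 h. Cytosolic fraction and whole-cell lysate were immunoblotted for target proteins with β-actin as loading control. Band levels were normalized to β-actin and expressed as percent of the DMSO-treated control.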

Homo sapiens [2] = species on record: Homo sapiens; test: Inhibition of Wnt/beta-catenin signaling pathway in human HCT116 cells cytosol lysate harboring beta-catenin mutation assessed as reduction in Axin2 protein expression at 5 uM after 18 hrs by Western blot analysis relative to control; assay type: subcellular; method in brief: as §1
Homo sapiens [3] = species on record: Homo sapiens; test: Inhibition of Wnt/beta-catenin signaling pathway in human HCT116 cells cytosol lysate harboring beta-catenin mutation assessed as reduction in beta-catenin protein expression at 5 uM after 18 hrs by Western blot analysis relative to control; assay type: subcellular; method in brief: as §1
[4] = target: Frizzled-1 (Homo sapiens) (UniProt Q9UP38); test: Induction of GFP-tagged Fzd1 (unknown origin) internalization expressed in human U2OS cells at 12.5 after 6 hrs by confocal microscopic method relative to control; assay type: cell-based
Sequence of Frizzled-1 (Homo sapiens) (Q9UP38 70-647 limits assumed): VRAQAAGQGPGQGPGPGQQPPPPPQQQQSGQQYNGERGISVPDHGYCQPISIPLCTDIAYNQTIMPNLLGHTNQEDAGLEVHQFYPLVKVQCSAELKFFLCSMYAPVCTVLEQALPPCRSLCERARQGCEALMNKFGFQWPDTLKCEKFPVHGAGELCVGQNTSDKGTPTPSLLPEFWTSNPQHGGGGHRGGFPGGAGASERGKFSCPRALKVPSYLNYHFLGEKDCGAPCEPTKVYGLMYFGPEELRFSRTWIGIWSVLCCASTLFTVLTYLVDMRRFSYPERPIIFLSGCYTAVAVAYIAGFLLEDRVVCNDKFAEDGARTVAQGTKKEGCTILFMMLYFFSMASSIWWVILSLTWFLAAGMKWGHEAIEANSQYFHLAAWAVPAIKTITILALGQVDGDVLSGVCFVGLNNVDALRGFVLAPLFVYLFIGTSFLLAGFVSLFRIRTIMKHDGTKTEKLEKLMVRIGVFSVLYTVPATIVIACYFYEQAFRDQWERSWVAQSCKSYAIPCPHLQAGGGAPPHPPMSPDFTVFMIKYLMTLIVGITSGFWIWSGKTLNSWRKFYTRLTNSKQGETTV
Method in brief: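 U2OS cells stably expressing Frizzled1-GFP were exposed to compound for 6 h, fixed and imaged by confocal microscopy. Punctate was scored visually against DMSO control: similar to control = 0, trace = 1, moderate = 3, strong = 5.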

SW480 [5] = test: Inhibition of Wnt/beta-catenin signaling pathway in human SW480 cells cytosol lysate harboring APC mutation assessed as reduction in beta-catenin protein expression at 5 uM after 18 hrs by Western blot analysis relative to control; assay type: subcellular; method in brief: as §1
[6] = Inhibition of Wnt3A-stimulated Wnt/beta-catenin pathway in HEK293 cells transfected with p8xTOPFlash, Renilla luciferase plasmid pRL-TK and pLKO.1 after 8 hrs by Dual topflash luciferase reporter gene assay; assay type: cell-based; conditions: Homo sapiens, HEK293, 8 h
Method in brief: (§2)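 HEK293 cells stably carrying a TOPFlash luciferase reporter and a Renilla luciferase control were stimulated with Wnt3A-conditioned medium and given DMSO or compound (0.04–10 μM) for 8 h. Wnt3A plus DMSO was set as 100%. IC50 was fit from mean ± SEM, n 3. Percent inhibition at the two highest concentrations was given when no full curve was obtained.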

SW480 [7] = test: Inhibition of Wnt/beta-catenin signaling pathway in human SW480 whole cell lysate harboring APC mutation assessed as reduction in cyclin D1 protein expression at 5 uM after 18 hrs by Western blot analysis relative to control; assay type: subcellular; method in brief: as §1
SW480 [8] = test: Inhibition of Wnt/beta-catenin signaling pathway in human SW480 cells cytosol lysate harboring APC mutation assessed as reduction in Axin2 protein expression at 5 uM after 18 hrs by Western blot analysis relative to control; assay type: subcellular; method in brief: as §1
Homo sapiens [9] = species on record: Homo sapiens; test: Inhibition of Wnt/beta-catenin signaling pathway in human HCT116 whole cell lysate harboring beta-catenin mutation assessed as reduction in cyclin D1 protein expression at 5 uM after 18 hrs by Western blot analysis relative to control; assay type: subcellular; method in brief: as §1
Homo sapiens [10] = species on record: Homo sapiens; test: Inhibition of Wnt/beta-catenin signaling pathway in human HCT116 whole cell lysate harboring beta-catenin mutation assessed as reduction in survivin protein expression at 5 uM after 18 hrs by Western blot analysis relative to control; assay type: subcellular; method in brief: as §1
SW480 [11] = test: Inhibition of Wnt/beta-catenin signaling pathway in human SW480 whole cell lysate harboring APC mutation assessed as reduction in c-Myc protein expression at 5 uM after 18 hrs by Western blot analysis relative to control; assay type: subcellular; method in brief: as §1
SW480 [12] = test: Inhibition of Wnt/beta-catenin signaling pathway in human SW480 whole cell lysate harboring APC mutation assessed as reduction in survivin protein expression at 5 uM after 18 hrs by Western blot analysis relative to control; assay type: subcellular; method in brief: as §1
Homo sapiens [13] = species on record: Homo sapiens; test: Inhibition of Wnt/beta-catenin signaling pathway in human HCT116 whole cell lysate harboring beta-catenin mutation assessed as reduction in survivin protein expression at 5 to 10 uM after 18 hrs by Western blot analysis
Homo sapiens [14] = species on record: Homo sapiens; test: Inhibition of Wnt/beta-catenin signaling pathway in human HCT116 cells cytosol lysate harboring beta-catenin mutation assessed as reduction in Axin2 protein expression at 5 to 10 uM after 18 hrs by Western blot analysis; assay type: subcellular
Homo sapiens [15] = species on record: Homo sapiens; test: Inhibition of Wnt/beta-catenin signaling pathway in human HCT116 whole cell lysate harboring beta-catenin mutation assessed as reduction in survivin protein expression at 5 to 10 uM after 18 hrs by Western blot analysis; assay type: subcellular
Homo sapiens [16] = species on record: Homo sapiens; test: Inhibition of Wnt/beta-catenin signaling pathway in human HCT116 cells cytosol lysate harboring beta-catenin mutation assessed as reduction in beta-catenin protein expression at 5 to 10 uM after 18 hrs by Western blot analysis; assay type: subcellular
Homo sapiens [17] = species on record: Homo sapiens; test: Inhibition of Wnt/beta-catenin signaling pathway in human HCT116 whole cell lysate harboring beta-catenin mutation assessed as reduction in c-Myc protein expression at 5 to 10 uM after 18 hrs by Western blot analysis; assay type: subcellular
HEK293 [18] = test: Inhibition of Wnt3A-stimulated Wnt/beta-catenin pathway in HEK293 cells transfected with p8xTOPFlash, Renilla luciferase plasmid pRL-TK and pLKO.1 assessed as residual activity at 10 uM after 8 hrs by Dual topflash luciferase reporter gene assay relative to control; assay type: cell-based; conditions: Homo sapiens; method in brief: as §2
HEK293 [19] = test: Inhibition of Wnt3A-stimulated Wnt/beta-catenin pathway in HEK293 cells transfected with p8xTOPFlash, Renilla luciferase plasmid pRL-TK and pLKO.1 at 10 uM after 8 hrs by Dual topflash luciferase reporter gene assay relative to control; assay type: cell-based; conditions: Homo sapiens; method in brief: as §2
HEK293 [20] = test: Inhibition of Wnt3A-stimulated Wnt/beta-catenin pathway in HEK293 cells transfected with p8xTOPFlash, Renilla luciferase plasmid pRL-TK and pLKO.1 at 5 uM after 8 hrs by Dual topflash luciferase reporter gene assay relative to control; assay type: cell-based; conditions: Homo sapiens; method in brief: as §2

Row | Compound | inhibition (Homo sapiens [1]) [%] | inhibition (Homo sapiens [2]) [%] | inhibition (Homo sapiens [3]) [%] | score [4] | inhibition (SW480 [5]) [%] | pIC50 [6] | inhibition (SW480 [7]) [%] | inhibition (SW480 [8]) [%] | inhibition (Homo sapiens [9]) [%] | inhibition (SW480 [11]) [%] | inhibition (Homo sapiens [14]) | inhibition (Homo sapiens [16]) | inhibition (Homo sapiens [17]) | inhibition (Homo sapiens [10]) [%] | inhibition (SW480 [12]) [%] | inhibition (Homo sapiens [13]) | inhibition (Homo sapiens [15]) | Activity (HEK293 [18]) [%] | inhibition (HEK293 [19]) [%] | inhibition (HEK293 [20]) [%]
1 | O=[N+]([O-])c1ccc(-c2nnc(-c3cc(Cl)ccc3O)[nH]2)cc1 | 2 | 75 | 59 | 4 | 67 | 5.85 | 70 | 44 | 20 | 2 | – | – | – | 38 | 38 | – | – | – | – | –
2 | Oc1ccc(Cl)cc1-c1nnc(-c2ccccc2)[nH]1 | – | – | – | 0 | – | 5.40 | – | – | – | – | Active | Active | Active | – | – | Active | Active | – | – | –
3 | O=[N+]([O-])c1ccc(-c2nnc(-c3cc(Cl)ccc3O)[nH]2)c(Cl)c1 | 3 | 68 | 34 | 5 | 69 | 5.74 | 57 | 47 | 22 | 4 | – | – | – | 38 | 43 | – | – | – | – | –
4 | O=C(NC(=O)c1cc(Cl)ccc1O)c1ccc([N+](=O)[O-])cc1 | – | – | – | 0 | – | – | – | – | – | – | – | – | – | – | – | – | – | 153 | – | –
5 | O=C(NCc1ccc([N+](=O)[O-])cc1)c1cc(Cl)ccc1O | – | – | – | 0 | – | – | – | – | – | – | – | – | – | – | – | – | – | – | 43 | 3
6 | O=C(Nc1ccc([N+](=O)[O-])cc1Cl)c1cc(Cl)ccc1O [NICLOSAMIDE] | 1 | 35 | 46 | 5 | 74 | 6.47 | 45 | 29 | 28 | 3 | – | – | – | 44 | 41 | – | – | – | – | –

The next lines start with results.

Row | inhibition (Homo sapiens [1]) [%] | inhibition (Homo sapiens [2]) [%] | inhibition (Homo sapiens [3]) [%] | score [4] | inhibition (SW480 [5]) [%] | pIC50 [6] | inhibition (SW480 [7]) [%] | inhibition (SW480 [8]) [%] | inhibition (Homo sapiens [9]) [%] | inhibition (SW480 [11]) [%] | inhibition (Homo sapiens [14]) | inhibition (Homo sapiens [16]) | inhibition (Homo sapiens [17]) | Compound | inhibition (Homo sapiens [10]) [%] | inhibition (SW480 [12]) [%] | inhibition (Homo sapiens [13]) | inhibition (Homo sapiens [15]) | Activity (HEK293 [18]) [%] | inhibition (HEK293 [19]) [%] | inhibition (HEK293 [20]) [%]
7 | 3 | 68 | 6 | 2 | 72 | 5.54 | 76 | 58 | 17 | 2 | – | – | – | Oc1ccc(Cl)cc1-c1nnc(-c2ccc(C(F)(F)F)cc2)[nH]1 | 44 | 56 | – | – | – | – | –
8 | – | – | – | 0 | – | – | – | – | – | – | – | – | – | COc1ccc(-c2nnc(-c3cc(Cl)ccc3O)[nH]2)cc1 | – | – | – | – | – | 60 | 14
9 | – | – | – | 1 | – | 5.72 | – | – | – | – | – | – | – | Oc1ccc(Cl)cc1-c1nnc(-c2ccc(F)cc2)[nH]1 | – | – | – | – | – | – | –
